# Assays:
# [1] = target: T1, Vitamin D3 receptor A (Danio rerio, UniProt Q9PTN2); test: Agonist activity at zebrafish gal4-VDR LBD expressed in human MCF7 cells by luciferase reporter gene based transactivation assay; format: cell-based
# T1 sequence (Q9PTN2 whole entry): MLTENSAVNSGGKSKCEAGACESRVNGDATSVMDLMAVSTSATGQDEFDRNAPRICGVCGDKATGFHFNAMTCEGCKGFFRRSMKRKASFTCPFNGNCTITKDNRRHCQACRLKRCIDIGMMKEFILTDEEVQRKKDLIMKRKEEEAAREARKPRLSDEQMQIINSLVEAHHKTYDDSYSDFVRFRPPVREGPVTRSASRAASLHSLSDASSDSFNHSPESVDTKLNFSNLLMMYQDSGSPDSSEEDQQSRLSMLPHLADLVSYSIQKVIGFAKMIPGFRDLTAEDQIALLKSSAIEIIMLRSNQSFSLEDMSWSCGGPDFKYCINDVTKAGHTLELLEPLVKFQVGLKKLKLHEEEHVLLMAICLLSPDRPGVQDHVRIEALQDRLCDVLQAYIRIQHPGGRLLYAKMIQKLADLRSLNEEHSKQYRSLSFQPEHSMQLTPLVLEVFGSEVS
# In short: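 MCF-7 cells (10^5/well) were grown overnight in phenol red-free DMEM with 10% charcoal-treated FBS and 0.6 μg/ml insulin. They were transfected with jetPEI using Gal4DBD-zVDR(156–453) (25 ng), ptk-LUC reporter (250 ng) and β-galactosidase control (50 ng). After 10 h, ligand at 0.1–100 nM or DMSO solvent was added. After 24 h, luciferase was read, normalized to β-gal, in triplicate.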
# [2] = target: T2, Vitamin D3 receptor A (Danio rerio) (UniProt Q9PTN2); test: Agonist activity at zebrafish gal4-VDR LBD expressed in human MCF7 cells by luciferase reporter gene based transactivation assay relative to 1alpha,25(OH)2D3; format: cell-based; details: tested as the 2H-labelled form
# T2 sequence (whole entry): T1 sequence (Q9PTN2 whole entry)
# In short: (§1)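 Transient transfection of MCF-7 cells (10^5/well, grown overnight in phenol red-free DMEM with 10% charcoal-treated FBS, gentamicin, insulin) with Gal4DBD-zVDR(156–453), ptk-LUC reporter, β-galactosidase control and carrier plasmid via jetPEI. After 10 h, ligands at 0.1, 1, 10, 100 nM versus DMSO solvent for 24 h. Luciferase normalized to β-galactosidase; triplicates, mean and S.D.; EC50 derived.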
# [3] = target: T2, Vitamin D3 receptor A (Danio rerio); test: Agonist activity at zebrafish gal4-VDR LBD expressed in human MCF7 cells by luciferase reporter gene based transactivation assay relative to parental gemini; format: cell-based; details: tested as the 2H-labelled form; in short: as §1
# [4] = Antiproliferative activity against ER negative human MCF10DCIS.com cells after 3 days by [3H]thymidine uptake assay
# [5] = Antiproliferative activity against ER positive human MCF10AT1 cells after 3 days by [3H]thymidine uptake assay; format: functional
# [6] = Antiproliferative activity against ER positive human MCF10AT1 cells after 3 days by [3H]thymidine uptake assay relative to 1alpha,25(OH)2D3; format: functional
# [7] = Antiproliferative activity against ER positive human MCF10CA1a cells after 3 days by [3H]thymidine uptake assay; format: functional
# [8] = Antiproliferative activity against ER negative human MCF10DCIS.com cells after 3 days by [3H]thymidine uptake assay relative to 1alpha,25(OH)2D3
# [9] = Antiproliferative activity against ER positive human MCF10CA1a cells after 3 days by [3H]thymidine uptake assay relative to 1alpha,25(OH)2D3; format: functional
EC50 [1] [nM],fold change (FC) [2],fold change (FC) [3],Compound,IC50 [4] [nM],IC50 [5] [nM],fold change (FC) [6],IC50 [7] [nM],fold change (FC) [8],fold change (FC) [9]
1.2,–,–,C=C1/C(=C\C=C2/CCC[C@]3(C)[C@@H](C(CCCC(C)(C)O)CCCC(C)(C)O)CC[C@@H]23)C[C@H](O)C[C@H]1O,–,–,–,–,–,–
–,36,8,CC(C)(O)CCC[C@@H](CC#CC(O)(C(F)(F)F)C(F)(F)F)[C@H]1CC[C@H]2/C(=C/C=C3C[C@H](O)C[C@@H](O)C3)CCC[C@]12C,–,–,–,–,–,–
0.25,–,–,[2H]C([2H])([2H])C(O)(CCC[C@H](CC#CC(O)(C(F)(F)F)C(F)(F)F)[C@H]1CC[C@H]2/C(=C/C=C3C[C@H](O)C[C@@H](O)C3)CCC[C@]12C)C([2H])([2H])[2H],0.36,0.51,10,0.15,10,10
–,22,5,CC(C)(O)CCC[C@H](CC#CC(O)(C(F)(F)F)C(F)(F)F)[C@H]1CC[C@H]2/C(=C/C=C3C[C@H](O)C[C@@H](O)C3)CCC[C@]12C,–,–,–,–,–,–
0.15,–,–,[2H]C([2H])([2H])C(O)(CCC[C@@H](CC#CC(O)(C(F)(F)F)C(F)(F)F)[C@H]1CC[C@H]2/C(=C/C=C3C[C@H](O)C[C@@H](O)C3)CCC[C@]12C)C([2H])([2H])[2H],0.23,0.23,10,0.09,10,10
